Results taken from publication PMC9096626 (RSC Advances, 2022).

Tests used:
[1] = iEDDA cycloaddition kinetics with TCO-OH; conditions: water : DMSO (4 : 1), 37 °C
Outline: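 Pseudo-first-order runs at 37 °C used varied TCO-OH concentrations at 10- to 50-fold excess over the tetrazine amino acid. Full spectra (700–200 nm) were followed by time-resolved UV-Vis and fitted as single-step kinetics to give kobs. Second-order rate constants came from the slope of kobs against [TCO-OH].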

[2] = system: Somatostatin receptor type 2 (SSTR2); conditions: statement in words; cited from earlier work

| Molecule | iEDDA cycloaddition rate relative to methyl analogue 4b [1] | affinity for Somatostatin receptor type 2 (SSTR2) [2] |
| --- | --- | --- |
| Cl.N[C@@H](Cc1ccc(Oc2nnc(-c3ccccc3)nn2)cc1)C(=O)O [4c] | three times faster than 4b | – |
| Cl.N[C@@H](CC1=CCC(O)(c2nncnn2)C=C1)C(=O)O (stereo partly drawn) [4a] | 14 times | – |
| octreotide | – | high affinity |
